ChEMBL document CHEMBL4706565, “Anti-glioma effects of 2-aminothiophene-3-carboxamide derivatives, ANO1 channel blockers” (Eur J Med Chem, 2020)
Activity calls are given as the source filed them. No cut-off for these calls is given here.

Experiments:
[1] = molecular target: T1, Anoctamin-1 (Mus musculus) (UniProt Q8BHY3); assay: Irreversible inhibition of GFP-fused mouse ANO1 channel expressed in HEK293A cells assessed as inhibition of channel current amplitude at 10 uM at membrane potential of +80 mV measured after drug wash-out by patch clamp electrophysiology assay; format: cell-based; conditions: HEK293-A
T1 sequence (whole entry): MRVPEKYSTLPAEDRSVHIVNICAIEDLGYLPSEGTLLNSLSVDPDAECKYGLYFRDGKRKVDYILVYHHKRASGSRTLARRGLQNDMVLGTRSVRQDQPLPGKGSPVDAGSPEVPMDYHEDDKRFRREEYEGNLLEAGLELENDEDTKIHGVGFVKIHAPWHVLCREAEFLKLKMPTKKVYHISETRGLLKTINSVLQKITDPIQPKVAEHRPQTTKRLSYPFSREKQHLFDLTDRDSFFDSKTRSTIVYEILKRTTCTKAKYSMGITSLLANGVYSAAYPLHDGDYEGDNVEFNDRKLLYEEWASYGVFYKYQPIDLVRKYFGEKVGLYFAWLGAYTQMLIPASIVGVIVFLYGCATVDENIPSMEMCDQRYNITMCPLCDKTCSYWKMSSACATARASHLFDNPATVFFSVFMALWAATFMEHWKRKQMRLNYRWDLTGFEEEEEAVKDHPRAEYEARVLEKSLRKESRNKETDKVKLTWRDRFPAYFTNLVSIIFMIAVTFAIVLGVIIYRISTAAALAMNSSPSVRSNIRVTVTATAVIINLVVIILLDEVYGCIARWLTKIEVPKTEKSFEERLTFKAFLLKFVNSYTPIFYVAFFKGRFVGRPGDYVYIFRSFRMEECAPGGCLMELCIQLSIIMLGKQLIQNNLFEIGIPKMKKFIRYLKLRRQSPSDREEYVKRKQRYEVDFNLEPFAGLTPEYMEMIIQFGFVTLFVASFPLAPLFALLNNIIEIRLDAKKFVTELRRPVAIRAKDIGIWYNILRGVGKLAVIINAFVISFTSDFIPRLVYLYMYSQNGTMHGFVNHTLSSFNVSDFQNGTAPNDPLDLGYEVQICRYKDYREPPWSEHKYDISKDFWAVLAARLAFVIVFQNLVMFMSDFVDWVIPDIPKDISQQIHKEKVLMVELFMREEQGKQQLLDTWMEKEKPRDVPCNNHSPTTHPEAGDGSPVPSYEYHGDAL
In short: (§1)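 Whole-cell recording at room temperature in HEK293A cells transfected with GFP-mANO1, GFP-mANO2 or GFP-mTTYH1. 1 s ramps from +80 to -80 mV, holding potential -10 mV. For ANO1/ANO2: pipette CsCl 146 mM with Ca-EGTA-NMDG, pH 7.3; bath NaCl-based, pH 7.3. For TTYH1: Tris-aspartate pipette (pH 7.2) and Tris-HCl bath (pH 7.4), with […] and BaCl2 added to block K+ channels, and hypotonic (220 mOsm/kg) bath. Washout recordings assessed reversibility.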

Anoctamin-2 = molecular target: T2, Anoctamin-2 (Mus musculus, UniProt Q8CFW1); assay: Inhibition of GFP-fused mouse ANO2 channel expressed in HEK293A cells assessed as inhibition of channel current amplitude at membrane potential of +80 mV by patch clamp electrophysiology assay; format: cell-based, HEK293-A; in short: as §1
T2 sequence (Q8CFW1 whole entry): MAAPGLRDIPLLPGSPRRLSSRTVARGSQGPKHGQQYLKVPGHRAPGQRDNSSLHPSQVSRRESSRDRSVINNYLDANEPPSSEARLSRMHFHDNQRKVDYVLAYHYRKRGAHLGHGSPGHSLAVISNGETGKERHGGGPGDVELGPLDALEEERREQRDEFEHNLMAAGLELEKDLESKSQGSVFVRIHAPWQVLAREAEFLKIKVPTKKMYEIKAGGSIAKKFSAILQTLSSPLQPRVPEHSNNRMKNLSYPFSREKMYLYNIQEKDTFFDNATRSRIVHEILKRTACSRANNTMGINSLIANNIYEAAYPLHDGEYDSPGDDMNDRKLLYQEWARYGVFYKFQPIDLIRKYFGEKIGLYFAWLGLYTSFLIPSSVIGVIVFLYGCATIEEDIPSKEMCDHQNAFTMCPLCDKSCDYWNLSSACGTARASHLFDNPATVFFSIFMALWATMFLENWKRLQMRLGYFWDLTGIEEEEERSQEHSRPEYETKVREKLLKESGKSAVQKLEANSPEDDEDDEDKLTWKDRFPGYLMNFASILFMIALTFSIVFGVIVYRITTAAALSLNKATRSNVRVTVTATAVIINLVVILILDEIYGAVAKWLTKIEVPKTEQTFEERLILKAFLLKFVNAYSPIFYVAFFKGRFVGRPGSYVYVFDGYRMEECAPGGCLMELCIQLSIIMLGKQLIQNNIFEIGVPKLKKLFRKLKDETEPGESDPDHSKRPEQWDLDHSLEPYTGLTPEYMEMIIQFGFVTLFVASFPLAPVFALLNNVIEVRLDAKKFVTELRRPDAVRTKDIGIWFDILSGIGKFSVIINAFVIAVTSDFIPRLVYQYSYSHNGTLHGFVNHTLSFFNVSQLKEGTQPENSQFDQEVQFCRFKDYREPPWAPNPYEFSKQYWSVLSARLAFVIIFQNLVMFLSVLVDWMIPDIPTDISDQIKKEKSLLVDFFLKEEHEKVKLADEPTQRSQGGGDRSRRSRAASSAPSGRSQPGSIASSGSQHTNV

U-251 [2] = assay: Synergistic antiproliferative activity against human U251 cells assessed as combination index at compound:temozolomide concentration ratio of 1:1 in presence of temozolomide by Chou-Talalay method; format: functional
In short: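 U251 proliferation measured with CellTiter-Glo across full titrations of an ANO1 inhibitor combined with temozolomide. Combination index calculated by the Chou-Talalay method.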

[3] = molecular target: T1, Anoctamin-1 (Mus musculus); assay: Reversible inhibition of GFP-fused mouse ANO1 channel expressed in HEK293A cells assessed as channel current amplitude at 10 uM at membrane potential of +80 mV measured after drug wash-out by patch clamp electrophysiology assay; format: cell-based; parameters: scale not given: the % may be the effect or the level left; conditions: HEK293-A; in short: as §1
U-251 [4] = assay: Antiproliferative activity against human U251 cells overexpressing ANO1 assessed as reduction in cell viability in presence of temozolomide measured after 72 hrs by Celltiter-glo assay; format: functional

NC(=O)c1c(NC(=S)NC(=O)c2ccc(Cl)cc2)sc2c1CCC2
inhibition [1]: Active
IC50 (Anoctamin-2): 7.43 µM

CC(C)(C)C(=O)Nc1sc2c(c1C(N)=O)CCC(C(C)(C)C)C2 (stereo unspecified)
CI (U-251 [2]): 0.63
Activity [3]: 85.8%
IC50 (Anoctamin-2): 15.4 µM
GI50 (U-251 [4]): 5.32 µM
